Jurkat tox 60K = cytotoxicity toward Jurkat T cells, primary screen, cytotoxicity control, cell-based, Jurkat E6.1, 60K MLSMR library. inhibition, % at 4 µM. AID 463, 2006. 56,000 compounds, 1.2% hits. Jurkat E6.1 viability, ATP luminescence, 48 h;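 active = inhibition above the mean inhibition of all tested compounds plus 3 SD, cut at about 28% in these data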
Pyk2 oligo antag = antagonists of Pyk2 self-association, primary screen, Q293 cells, FERM NanoBiT luminescence, HTS; 99,000 compounds, 0.83% hits; z-score (the deposit names both 25 µM and 10 µM); Protein-tyrosine kinase 2-beta (Homo sapiens), Q14289; hits give low values;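 active = Z-score of -3 or lower, scaled per plate to the spread of control and sample wells; inactive = z-score above -3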;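 note: negative z-score means lost luminescence so less FERM oligomerization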
Target sequence (Q14289 whole entry, looked up): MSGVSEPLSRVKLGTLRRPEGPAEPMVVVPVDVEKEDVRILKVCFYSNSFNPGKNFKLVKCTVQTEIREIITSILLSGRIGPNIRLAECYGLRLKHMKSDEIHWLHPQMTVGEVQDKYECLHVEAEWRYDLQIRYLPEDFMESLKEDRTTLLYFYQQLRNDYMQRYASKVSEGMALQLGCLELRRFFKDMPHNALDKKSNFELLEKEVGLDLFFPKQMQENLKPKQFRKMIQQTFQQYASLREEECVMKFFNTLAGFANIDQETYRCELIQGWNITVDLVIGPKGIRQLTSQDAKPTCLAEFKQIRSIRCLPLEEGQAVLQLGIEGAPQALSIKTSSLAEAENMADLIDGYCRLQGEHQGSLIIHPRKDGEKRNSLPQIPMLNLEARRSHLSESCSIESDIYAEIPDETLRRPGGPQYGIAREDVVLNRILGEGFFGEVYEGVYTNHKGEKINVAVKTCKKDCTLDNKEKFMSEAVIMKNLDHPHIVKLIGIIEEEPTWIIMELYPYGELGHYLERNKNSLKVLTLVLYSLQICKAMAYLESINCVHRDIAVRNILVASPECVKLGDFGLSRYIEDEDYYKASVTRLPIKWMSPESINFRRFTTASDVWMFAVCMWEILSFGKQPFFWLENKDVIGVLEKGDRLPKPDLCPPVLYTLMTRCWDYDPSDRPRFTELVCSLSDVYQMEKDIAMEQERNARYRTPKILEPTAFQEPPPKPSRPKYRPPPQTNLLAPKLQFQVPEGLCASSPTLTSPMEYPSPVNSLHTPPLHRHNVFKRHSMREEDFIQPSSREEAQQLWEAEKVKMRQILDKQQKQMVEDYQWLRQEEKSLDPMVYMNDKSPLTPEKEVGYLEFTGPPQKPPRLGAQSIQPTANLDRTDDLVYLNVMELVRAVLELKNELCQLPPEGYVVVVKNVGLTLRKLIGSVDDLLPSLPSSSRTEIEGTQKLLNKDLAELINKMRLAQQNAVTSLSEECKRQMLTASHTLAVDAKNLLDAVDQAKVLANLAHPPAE
MT1-MMP txn act = MT1-MMP promoter reporter activation – cell-based, luciferase luminescence, primary screen; HT1080 MT1-MMP promoter luciferase reporter, overnight; hits give high values; activation factor at 10 µM; 86,000 compounds, 0.16% hits; AID 750, 2007;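 active = activation factor of at least 2 for MT1-MMP transcription at 10 µM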
Fibroblast inh = antiproliferative effect on LL 47 fibroblasts – human, LL 47 cells, CellTiter-Glo luminescence, primary screen; LL 47 human lung fibroblast viability, ATP luminescence; hits give low values; viability, % at 10 µM; 85,000 compounds, 1.1% hits; AID 719, 2007;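 active = viability at or below 50% in the single dose screen; inactive = viability above 50%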;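 note: compound exposure lasted 72 h before the ATP readout; 100% = median luminescence of untreated cell-only wells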
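Signal: luminescent ATP detection, CellTiter-Glo; assay system: LL 47 human lung fibroblasts; input: 1,150 cells/well; incubation: overnight cell rest, 72 h compound treatment at 37 °C; measure: % viability versus median cells-only luminescence; medium: IMEM growth medium with 15% fetal bovine serum; dosing: compound addition at 0.1% DMSO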
H69AR inhibit = proliferation blockers of H69AR lung cancer cells, primary screen, cell-based, human, 86K library; AID 598, 2007; 85,000 compounds, 6% hits; viability, % at 10 µM; H69AR lung tumor viability, ATP luminescence, 72 h; hits give low values;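 active = viability at or below 40%; inactive = viability above 40%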;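 note: multidrug resistant small cell line overexpressing MRP-1 efflux transporter; 100% = mean luminescence of untreated control wells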
HUVEC inhibit = inhibitors of HUVEC proliferation, primary screen, cell-based, 384-well; CellTiter-Glo luminescence, 72 h; hits give low values; viability, % at 10 µM (by protocol); 86,000 compounds, 1.1% hits; AID 648, 2007;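 active = viability at or below 30%; inactive = viability above 30%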;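 note: 100% = median luminescence of DMSO-only cell control wells on each plate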
Numbers without * were called inactive; . = not tested or not shown. Hits are enriched below; roughly 5.9% of the tested compounds scored in any of these assays.

SMILES	Jurkat tox 60K	Pyk2 oligo antag	MT1-MMP txn act	Fibroblast inh	H69AR inhibit	HUVEC inhibit
COc1ccc2oc(C(=O)C3CC3)c(NC(=O)CCCN3C(=O)c4ccccc4C3=O)c2c1	9.2	.	.	92.0	31.5*	85.6
CN(C)c1ccc(/C=[N+](\[O-])C(C)(C)/C=N/O)cc1	-4.7	1.4	1	.	29.8*	96.6
OCCN1CCN(CCCN2c3ccccc3Sc3ccc(Cl)cc32)CC1	.	.	1	28.2*	1.5*	1.8*
COc1ccccc1NC(=O)CN1CCN(C2c3ccccc3-c3ccccc32)CC1	13.3	-0.61	1.1	77.5	38.1*	65.6
O=C(Nc1ccccc1)Nc1ccc(S(=O)(=O)N2CCCCC2)cc1	0.5	-2.68	1.1	93.1	12.8*	48.5
Cc1cccc(C)c1Nc1nnc(SCc2cc([N+](=O)[O-])cc3c2OCOC3)s1	.	-1.42	1.3	99.1	81.8	88.5
CCOc1ccc(C2C(C(=O)c3cccs3)=C(O)C(=O)N2CCCn2ccnc2)cc1 (centres undefined)	.	.	1.4	104.3	107.6	98.1
S=C(Nc1ccccn1)c1ccccn1	0.3	0.04	1	84.1	1.3*	83.7
Cc1c(C(=O)NCc2ccccc2)oc2ccc(S(=O)(=O)N3CCCC3)cc12	11.3	.	1.1	89.0	55.8	59.7
CC(Cc1cccs1)NC(=O)Nc1ccc(Cl)c(Cl)c1 (centres undefined)	.	-2.18	1.7	105.6	25.7*	56.4
CN1CCN(S(=O)(=O)c2ccc(NC(=O)Nc3cccc(Cl)c3)cc2)CC1	5.8	0.14	1.3	83.1	35.2*	3.2*
CCn1c(SCC(=O)Nc2ccc(C)cc2)nnc1-c1ccc(O)cc1	.	-0.72	1.2	.	88.0	98.2
CC(=O)N1CCN(C2=Nc3cccc4cccc2c34)CC1	14.5	-0.01	1.2	96.4	91.1	105.5
O=C(/C=C/c1cccs1)Nc1cccc(NC(=O)/C=C/c2cccs2)n1	.	-2.31	.	.	.	.
Nc1c(C(=O)NCc2ccco2)c2nc3ccccc3nc2n1CCc1ccc(F)cc1	.	-2.16	1.1	82.6	4.0*	34.0
CCOc1ccc(C(=O)OCc2nnc(-c3cccs3)o2)cc1OC	1.3	1.41	1	104.3	86.8	96.1
O=C(Cc1sc(-c2ccccc2Cl)nc1-c1ccccc1)Nc1ccccc1	.	-1.09	1.2	23.3*	44.9	66.2
CCOC(=O)Nc1ccc(S(=O)(=O)Nn2cnnc2)cc1	0.7	-0.07	1.1	102.9	92.3	98.9
Cc1oc2c(c1C(=O)c1ccc(Cl)cc1)C(=O)C(=O)c1ccccc1-2	.	-3.61*	.	.	.	.
CCOc1ccc(C(=O)Nc2cc(C)on2)cc1	-3.0	0.84	1.1	.	36.0*	98.6
COc1cccc(NC(=O)Nc2nnc(-c3ccccc3SCc3ccccc3)s2)c1	.	-0.82	1.1	66.0	16.6*	78.5
O=C(Nc1cccc2nsnc12)c1ccc(-c2cccc(Cl)c2)o1	.	-1.21	.	.	.	.
CC1(C)CCN(Cc2ccccc2)C1CC#N (centres undefined)	.	-0.94	1.1	103.8	103.9	92.4
CC(=O)c1cnc2c(-c3ccccc3)c(C)nn2c1C	.	0.36	1.1	93.7	71.0	90.1
O=c1c2ccccc2nc2ccc(NCc3ccco3)nn12	13.4	0.41	1.6	87.5	39.2*	84.8
SMILES	Jurkat tox 60K	Pyk2 oligo antag	MT1-MMP txn act	Fibroblast inh	H69AR inhibit	HUVEC inhibit
CCOC(=O)Cc1c(C)nc2c(-c3ccccc3)c(-c3ccccc3)[nH]n2c1=O	.	-1.81	1.2	92.0	32.0*	74.5
Nn1c(SCC(=O)Nc2ccc(S(=O)(=O)N3CCCC3)cc2)nnc1C(F)(F)F	-4.4	1.99	1.3	103.0	91.6	93.1
COc1ccc(CNC(=O)C(c2ccc(C)o2)N(C(=O)c2csnn2)c2ccc(C(C)C)cc2)cc1 (centres undefined)	.	-0.89	1.3	99.5	38.3*	107.0
CCSc1ccc(NC(=O)c2cccnc2)cc1	.	-0.12	1.3	100.4	33.1*	105.0
COC(=O)C1=CN(CC2CCCO2)C=C(C(=O)OC)C1c1ccccc1C(F)(F)F (centres undefined)	.	-0.19	1.4	100.6	36.6*	111.1
CN(c1ccccc1C(=O)N1CCN(c2ccccc2)CC1)S(C)(=O)=O	.	2.22	1.2	97.3	103.5	95.7
COCCN1C(=O)C(=O)/C(=C(/O)c2cccc(S(=O)(=O)N(C)C)c2)C12C(=O)N(C)c1ccccc12 (centres undefined)	9.2	0.46	1	.	.	.
C=C(C)COc1ccc(-c2[nH]ncc2-c2ccccc2)c(O)c1	.	-2.02	1	94.1	39.2*	37.5
CC1CC(N(C(=O)c2ccccc2Cl)c2ccccc2)c2ccccc2N1 (centres undefined)	.	-3.65*	.	.	.	.
COc1ccc(N2CCN(CCCNC(=O)CC3Oc4ccc(C)cc4NC3=O)CC2)cc1 (centres undefined)	-6.2	.	1.1	99.7	88.7	96.0
c1ccc2c(c1)CCN(c1ncnc3c1[nH]c1ccccc13)C2	.	-2.67	1.3	.	.	.
C=CCN=C(NC#N)SCc1ccccc1	.	-0.34	1.2	101.8	92.0	105.8
Oc1cc(Cc2ccccc2)cnc1CN1CCCCC1	-3.4	0.66	1.1	105.4	94.5	111.9
CN1CC=C2C(C#N)=C(N)C(C#N)(C#N)[C@H](c3cccs3)[C@H]2C1	.	-0.66	1.3	84.9	34.9*	90.5
COC(=O)N1[C@H](Cc2ccccc2)C=C[C@]1(C)C(=O)NCc1ccc(C)o1	.	.	1	.	.	.
COc1cc(NC(=O)CN(c2ccc(C)cc2)S(=O)(=O)c2c(C)n[nH]c2C)cc(OC)c1	0.2	-2.57	1.1	93.6	64.9	80.0
CCOC(=O)COc1cccc2c(=O)n(CC(=O)N3CCc4ccccc43)ccc12	1.7	.	1.1	101.8	101.8	103.5
C#CCOc1c(Br)cc(/C=N\NC(=O)CN2CCOCC2)cc1OCC	.	-0.75	.	.	.	.
CCOC(=O)C1CCN(c2c(N3CCN(c4ccccc4OC)CC3)c(=O)c2=O)CC1	0.6	.	1.1	103.3	73.3	99.7
COc1ccc2[nH]c3nc(SC(C)C)nnc3c2c1	6.1	0.37	0.2	119.4	91.7	93.3
CCOC(=O)c1nnc(-c2ccc(C)cc2)nc1Oc1ccccc1Cl	.	0.38	.	.	.	.
Cc1ccc2cc(CN(CC3CCCO3)S(=O)(=O)c3ccccc3)c3nnnn3c2c1 (centres undefined)	.	-2.3	1.5	93.8	12.2*	96.3
CNC(=O)COC(=O)c1cc(=O)[nH]c2ccccc12	.	-0.28	1	100.3	97.7	90.1
